Test results from ChEMBL document CHEMBL2146467, “Generation and exploration of new classes of antitubercular agents: The optimization of oxazolines, oxazoles, thiazolines, thiazoles to imidazo[1,2-a]pyridines and isomeric 5,6-fused scaffolds” (Bioorg Med Chem, 2012).
In brackets after ≈: the same amount, converted by molar mass.

Experiments:
[1] = test system: Mycobacterium tuberculosis; test: Antimycobacterial activity against Mycobacterium tuberculosis H37Rv ATCC 27294 culture in GAST media after 7 days by microplate alamar blue assay; type: functional; conditions: H37Rv ATCC 27294, 168 h
Procedure, shortened: (§1)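 Replicating Mtb H37Rv. The MIC is the concentration that inhibits growth of 90% of organisms. Media by line: GAS is glycerol-alanine-salts. GAST is iron-deficient glycerol-alanine-salts with Tween 80. 7H12 is 7H9 broth base with BSA, casein hydrolysate, catalase and palmitic acid. Values are reported in μM.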

[2] = test system: Mycobacterium tuberculosis; test: Antimycobacterial activity against Mycobacterium tuberculosis H37Rv ATCC 27294 culture in 7H12 media after 7 days by microplate alamar blue assay; type: functional; conditions: H37Rv ATCC 27294, 168 h; procedure, shortened: as §1
[3] = Metabolic stability in Sprague-Dawley rat liver microsomes assessed as compound remaining at 20 uM after 15 mins by LC/MS analysis; type: ADME, Microsome; conditions: read-out: Stability
[4] = test system: Mycobacterium tuberculosis; test: microbe, parasite or virus in culture; type: functional; conditions: H37Rv
[5] = test system: Mycobacterium tuberculosis; test: Antimycobacterial activity against Mycobacterium tuberculosis H37Rv ATCC 27294 culture in GAS media after 7 days by microplate alamar blue assay; type: functional; conditions: H37Rv ATCC 27294, 168 h; procedure, shortened: as §1
Vero = test: Cytotoxicity against african green monkey Vero cells after 72 hrs by CellTiter assay; type: cell-based; conditions: Chlorocebus sabaeus
[6] = Chemical stability in simulated gastric fluid assessed as compound remaining at 50 uM after 15 mins by LC/MS analysis; type: physicochemical; conditions: read-out: Stability
[7] = test system: Mycobacterium tuberculosis; test: Antimycobacterial activity against drug-sensitive Mycobacterium tuberculosis isolate 2 after 14 days; type: functional; conditions: isolate 2, 336 h
[8] = test system: Mycobacterium tuberculosis; test: Antimycobacterial activity against isoniazid-,rifampin-,ethambutol-,kanamycin-,paraaminosalicylic acid-resistant Mycobacterium tuberculosis after 14 days; type: functional; conditions: 336 h
Escherichia coli = test: Antibacterial activity against Escherichia coli; type: functional
Mycobacterium kansasii = test: Antimycobacterial activity against Mycobacterium kansasii; type: functional
Staphylococcus aureus = test: Antibacterial activity against Staphylococcus aureus; type: functional
Mycobacterium avium = test: Antimycobacterial activity against Mycobacterium avium; type: functional
[9] = test system: Mycobacterium tuberculosis; test: Antimycobacterial activity against drug-sensitive Mycobacterium tuberculosis isolate 1 after 14 days; type: functional; conditions: isolate 1, 336 h
[10] = test system: Mycobacterium tuberculosis; test: Antimycobacterial activity against isoniazid-,rifampin-,ethambutol-,pyrazinamide-,streptomycin-,kanamycin-,paraaminosalicylic acid-resistant Mycobacterium tuberculosis after 14 days; type: functional; conditions: 336 h

Structure (SMILES)	MIC90 [1] [µM]	MIC90 [2] [µM]	remaining at 0.25 h, 20 µM [3] [%]	MIC90 [4] [µM]	MIC90 [5] [µM]	IC50 (Vero) [µM]	remaining at 0.25 h, 50 µM [6] [%]	MIC90 [7] [µM]	MIC90 [8] [µM]	MIC (Escherichia coli) [µM]	MIC (Mycobacterium kansasii) [µM]	MIC (Staphylococcus aureus) [µM]	MIC (Mycobacterium avium) [µM]	MIC90 [9] [µM]	MIC90 [10] [µM]
O=C(OCc1ccccc1)[C@@H]1COC(c2ccccc2)=N1	4.4 (≈ 1.24 µg/mL)	16.6 (≈ 4.67 µg/mL)	2.8	63 (≈ 17.7 µg/mL)	4.9 (≈ 1.38 µg/mL)	> 128	1.7	–	–	–	–	–	–	–	–
O=C(OCc1ccccc1)c1coc(-c2ccccc2)n1	0.49 (≈ 0.137 µg/mL)	3.9 (≈ 1.09 µg/mL)	2.7	37 (≈ 10.3 µg/mL)	5.7 (≈ 1.59 µg/mL)	–	1.8	2.2 (≈ 0.614 µg/mL)	1.1 (≈ 0.307 µg/mL)	–	–	–	–	–	–
Cc1ccn2c(C(=O)NCc3ccccc3)c(C)nc2c1	2 (≈ 0.559 µg/mL)	2.3 (≈ 0.642 µg/mL)	90	54 (≈ 15.1 µg/mL)	0.7 (≈ 0.196 µg/mL)	> 128	100	–	–	> 50	1.3 (≈ 0.363 µg/mL)	> 50	1.3 (≈ 0.363 µg/mL)	–	–
O=C(OCc1ccccc1)c1csc(-c2ccccc2)n1	6.2 (≈ 1.83 µg/mL)	7.2 (≈ 2.13 µg/mL)	–	–	6 (≈ 1.77 µg/mL)	> 128	–	8.5 (≈ 2.51 µg/mL)	4.2 (≈ 1.24 µg/mL)	–	–	–	–	–	–
O=C(OCc1ccccc1)c1cc(-c2ccccc2)on1	–	0.8 (≈ 0.223 µg/mL)	–	28 (≈ 7.82 µg/mL)	2.2 (≈ 0.614 µg/mL)	> 50	–	–	–	–	–	–	–	–	–
Cc1ccn2c(C(=O)OCc3ccccc3)c(-c3ccccc3)nc2c1	–	< 0.195	–	21.7 (≈ 7.43 µg/mL)	< 0.195	> 50	–	–	–	–	–	–	–	–	–
Cc1ccn2c(C(=O)NCc3ccccc3)c(-c3ccccc3)nc2c1	–	2.9 (≈ 0.99 µg/mL)	–	> 50	0.6 (≈ 0.205 µg/mL)	> 50	–	–	–	–	–	–	–	–	–
Cc1ccn2c(C(=O)OCc3ccccc3)c(C)nc2c1	–	< 0.195	–	34.8 (≈ 9.76 µg/mL)	< 0.195	> 50	–	< 0.04	< 0.04	–	–	–	–	< 0.04	< 0.04
O=C(Nc1ccccc1)c1coc(-c2ccccc2)n1	28 (≈ 7.4 µg/mL)	–	–	50 (≈ 13.2 µg/mL)	11 (≈ 2.91 µg/mL)	> 128	–	–	–	–	–	–	–	–	–
NNC(=O)c1ccncc1 [ISONIAZID]	–	0.37 (≈ 0.0507 µg/mL)	–	> 512	0.22 (≈ 0.0302 µg/mL)	> 128	–	–	–	–	–	–	–	–	–
O=[N+]([O-])c1cn2c(n1)OC[C@@H](OCc1ccc(OC(F)(F)F)cc1)C2 [PRETOMANID]	–	–	–	–	–	–	–	> 13.9	0.45 (≈ 0.162 µg/mL)	–	–	–	–	0.45 (≈ 0.162 µg/mL)	0.45 (≈ 0.162 µg/mL)
